According to ChEMBL document CHEMBL4765297, “In silico/in vitro screening and hit evaluation identified new phenothiazine anti-prion derivatives” (Eur J Med Chem, 2020):
Active and inactive are the calls of the source.

How the values were obtained:
ScN2a [1] = test: Anti-prion activity against RML prion protein in mouse N2a cells assessed as Scrapie prion protein level at 1 uM in presence of proteinase K by Western blotting analysis relative to control; format: cell-based
Outline: (§1)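 ScN2a or ScGT1 cells chronically infected with RML or 22L prions (N2a in MEM/10% FBS; GT1 in DMEM/10% FBS) treated 4 days with compound (DMSO stock diluted in EtOH, then medium; final DMSO ≤0.1%). Immunoblot with anti-PrP Fab W226, ECL, densitometry, normalized to untreated control (100%).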

ScN2a [2] = test: Anti-prion activity against RML prion protein in mouse N2a cells assessed as Scrapie prion protein level at 1 uM in absence of proteinase K by Western blotting analysis relative to control; format: cell-based; outline: as §1
N2a [3] = test: Cytotoxicity against mouse N2a cells assessed as reduction in cell viability incubated for 3 hrs by MTT assay; format: cell-based
Outline: (§2)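 N2a, ScN2a, GT1 or ScGT1 cells seeded (2.5×10^4/mL MEM for N2a lines; 3×10^4/mL DMEM for GT1 lines), settled 1 day. Treated at 0.1, 1 and 10 µM for 5 days at 37 °C, 5% CO2. Read-outs: MTT (5 mg/mL, 3 h, DMSO/2-propanol solubilization, A590); CCK-8 (4 h, A450); calcein-AM (2.5 µM added, 30 min, 492/525 nm). Viability threshold 80%.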

N2a [4] = test: Cytotoxicity against mouse N2a cells assessed as reduction in cell viability incubated for 4 hrs by CCK-8 assay; format: cell-based; outline: as §2
N2a [5] = test: Cytotoxicity against mouse N2a cells assessed as reduction in cell viability incubated for 30 mins by Calcein assay; format: cell-based; conditions: 0.5 h; outline: as §2
[6] = Anti-prion activity against RML prion protein in mouse ScN2a cells in presence of proteinase K by Western blotting analysis; format: cell-based
Outline: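 ScN2a-RML cells treated 4 days with 8 concentrations from 0 to 4 µM. Lysates PK-digested (10 µg PK, 1 h, 37 °C) and ultracentrifuged. Pellets denatured in 8 M GdnHCl and coated on ELISA plates overnight at 4 °C. Detection with W226 (1.5 µg/mL), HRP secondary and TMB, A450. IC50 taken from the dose-response curve, with Western blot confirmation.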

ScN2a [7] = test: Cytotoxicity against mouse ScN2a cells upto 10 uM; format: cell-based; outline: as §2
ScN2a [8] = test: Anti-prion activity against RML prion protein in mouse ScN2a cells assessed as Scrapie prion protein level at 4 uM in absence of proteinase K by Western blotting analysis relative to control; format: cell-based; outline: as §1
ScN2a [9] = test: Anti-prion activity against RML prion protein in mouse ScN2a cells assessed as Scrapie prion protein level at 4 uM in presence of proteinase K by Western blotting analysis relative to control; format: cell-based; outline: as §1
ScN2a [10] = test: Anti-prion activity against 22L prion protein in mouse ScN2a cells assessed as Scrapie prion protein level at 4 uM in absence of proteinase K by Western blotting analysis relative to control; format: cell-based; outline: as §1
ScN2a [11] = test: Anti-prion activity against 22L prion protein in mouse ScN2a cells assessed as Scrapie prion protein level at 4 uM in presence of proteinase K by Western blotting analysis relative to control; format: cell-based; outline: as §1
N2a [12] = test: Anti-prion activity in mouse N2a cells assessed as effect on localization of cell membrane at 0.4 uM by immunofluorescence staining assay; format: functional, cell-based
Outline: (§3)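 N2a cells on poly-lysine coverslips treated with 0.4 or 4 µM. Chilled on ice 15 min, live surface staining with W226 (1:200) 20 min on ice, then fixed in 4% PFA and blocked in 7% goat serum. Alexa488 anti-mouse secondary 1 h, DAPI counterstain, confocal imaging of surface PrPC.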

N2a [13] = test: Anti-prion activity in mouse N2a cells assessed as effect on localization of cell membrane at 4 uM by immunofluorescence staining assay; format: functional, cell-based; outline: as §3
ScGT1 [14] = test: Anti-prion activity against RML prion protein in mouse ScGT1 cells assessed as Scrapie prion protein level at 4 uM in absence of proteinase K by Western blotting analysis relative to control; format: cell-based; outline: as §1
ScGT1 [15] = test: Anti-prion activity against RML prion protein in mouse ScGT1 cells assessed as Scrapie prion protein level at 4 uM in presence of proteinase K by Western blotting analysis relative to control; format: cell-based; outline: as §1
ScGT1 [16] = test: Anti-prion activity against 22L prion protein in mouse ScGT1 cells assessed as Scrapie prion protein level at 4 uM in absence of proteinase K by Western blotting analysis relative to control; format: cell-based; outline: as §1
ScGT1 [17] = test: Anti-prion activity against 22L prion protein in mouse ScGT1 cells assessed as Scrapie prion protein level at 4 uM in presence of proteinase K by Western blotting analysis relative to control; format: cell-based; outline: as §1
ScN2a [18] = test: Anti-prion activity in mouse ScN2a cells in absence of proteinase K by Western blotting analysis relative to control; format: functional; outline: as §1
ScN2a [19] = test: Anti-prion activity in mouse ScN2a cells in presence of proteinase K by Western blotting analysis relative to control; format: functional; outline: as §1
ScN2a [20] = test: Anti-prion activity in mouse ScN2a cells at 1N in absence of proteinase K by Western blotting analysis relative to control; format: functional
Outline: (§4)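 Filtered through 3 kDa centrifugal membrane; filtrate (or compound alone, with or without filtration) given to ScN2a cells 4 days. PK-digested/undigested lysates immunoblotted with W226; three independent experiments, control normalized to 100%.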

ScN2a [21] = test: Anti-prion activity in mouse ScN2a cells at 1N in presence of proteinase K by Western blotting analysis relative to control; format: functional; outline: as §4
ScN2a [22] = test: Anti-prion activity in mouse ScN2a cells at 2:1 Prp to compound concentration in absence of proteinase K by Western blotting analysis relative to control; format: functional; outline: as §4
ScN2a [23] = test: Anti-prion activity in mouse ScN2a cells at 2:1 Prp to compound concentration in presence of proteinase K by Western blotting analysis relative to control; format: functional; outline: as §4
ScN2a [24] = test: Anti-prion activity in mouse ScN2a cells at 1:1 Prp to compound concentration in absence of proteinase K by Western blotting analysis relative to control; format: functional; outline: as §4
ScN2a [25] = test: Anti-prion activity in mouse ScN2a cells at 1:1 Prp to compound concentration in presence of proteinase K by Western blotting analysis relative to control; format: functional; outline: as §4
ScN2a [26] = test: Anti-prion activity in mouse ScN2a cells at 1:2 Prp to compound concentration in absence of proteinase K by Western blotting analysis relative to control; format: functional; outline: as §4
ScN2a [27] = test: Anti-prion activity in mouse ScN2a cells at 1:2 Prp to compound concentration in presence of proteinase K by Western blotting analysis relative to control; format: functional; outline: as §4
ScN2a [28] = test: Anti-prion activity in mouse ScN2a cells at 1:5 Prp to compound concentration in absence of proteinase K by Western blotting analysis relative to control; format: functional; outline: as §4
ScN2a [29] = test: Anti-prion activity in mouse ScN2a cells at 1:5 Prp to compound concentration in presence of proteinase K by Western blotting analysis relative to control; format: functional; outline: as §4

## C/C(=N\Nc1ccnc2cc(Cl)ccc12)c1ccc2c(c1)Nc1ccccc1S2
ScN2a [1]
  Activity: 35.6%
ScN2a [2]
  Activity: 55.7%
N2a [3]
  Activity: Non-Toxic
N2a [4]
  Activity: Non-Toxic
N2a [5]
  Activity: Non-Toxic
[6]
  IC50: 420 nM
ScN2a [7]
  Activity: Non-Toxic
ScN2a [8]
  Activity: 62.1%
ScN2a [9]
  Activity: 9.4%
ScN2a [10]
  Activity: 48.7%
ScN2a [11]
  Activity: 5.1%
N2a [12]
  Activity: inactive
N2a [13]
  Activity: inactive
ScGT1 [14]
  Activity: 42%
ScGT1 [15]
  Activity: 12.3%
ScGT1 [16]
  Activity: 39.2%
ScGT1 [17]
  Activity: 11%
ScN2a [18]
  Activity: 48.8%
ScN2a [19]
  Activity: 25.2%
ScN2a [20]
  Activity: 51.7%
ScN2a [21]
  Activity: 22.6%
ScN2a [22]
  Activity: 114.4%
ScN2a [23]
  Activity: 108.2%
ScN2a [24]
  Activity: 117.6%
ScN2a [25]
  Activity: 90.1%
ScN2a [26]
  Activity: 98.4%
ScN2a [27]
  Activity: 65.7%
ScN2a [28]
  Activity: 41%
ScN2a [29]
  Activity: 13.6%

## C/C(=N\Nc1ccnc2cc(Cl)ccc12)c1ccc2c(c1)N(CCN1CCCCC1)c1ccccc1S2
ScN2a [1]
  Activity: 13.6%
ScN2a [2]
  Activity: 70.2%

## C/C(=N\Nc1ccnc2cc(Cl)ccc12)c1ccc2c(c1)N(CCN1CCOCC1)c1ccccc1S2
ScN2a [1]
  Activity: 70.3%
ScN2a [2]
  Activity: 95.3%

## C/C(=N\Nc1ccnc2cc(Cl)ccc12)c1ccc2c(c1)N(CCCN(C)C)c1ccccc1S2
ScN2a [1]
  Activity: 11.9%
ScN2a [2]
  Activity: 68.7%

## Cc1cc(/C=N/Nc2ccnc3cc(Cl)ccc23)c(C)cc1/C=N/Nc1ccnc2cc(Cl)ccc12
ScN2a [1]
  Activity: 70.9%
ScN2a [2]
  Activity: 63.8%
N2a [3]
  Activity: Non-Toxic
N2a [4]
  Activity: Non-Toxic
N2a [5]
  Activity: Non-Toxic

## C/C(=N\Nc1ccnc2cc(Cl)ccc12)c1ccc2c(c1)N(CCN1CCN(C)CC1)c1ccccc1S2
ScN2a [1]
  Activity: 4.4%
ScN2a [2]
  Activity: 55.9%

## COc1ccc2nc(NC(=O)c3cc4c(=O)n(C)c5cc(Cl)ccc5c4s3)sc2c1
ScN2a [1]
  Activity: 85.4%
ScN2a [2]
  Activity: 69.1%
N2a [3]
  Activity: Non-Toxic
N2a [4]
  Activity: Non-Toxic
N2a [5]
  Activity: Non-Toxic

## Cn1c(=O)c2cc(C(=O)Nc3ccc(Oc4ccccc4)cc3)sc2c2ccc(Cl)cc21
ScN2a [1]
  Activity: 94.4%
ScN2a [2]
  Activity: 92.5%
N2a [3]
  Activity: Non-Toxic
N2a [4]
  Activity: Non-Toxic
N2a [5]
  Activity: Non-Toxic

## O=C(Nc1ccc(Oc2ccccc2)cc1)c1cc2cc3ccc(Cl)cc3nc2o1
ScN2a [1]
  Activity: 109%
ScN2a [2]
  Activity: 92.6%
N2a [3]
  Activity: Non-Toxic
N2a [4]
  Activity: Non-Toxic
N2a [5]
  Activity: Non-Toxic

## Cn1c(=O)c2cc(C(=O)N3CCC(Cc4ccccc4)CC3)sc2c2ccc(Cl)cc21
ScN2a [1]
  Activity: 82.4%
ScN2a [2]
  Activity: 99.6%
N2a [3]
  Activity: Non-Toxic
N2a [4]
  Activity: Non-Toxic
N2a [5]
  Activity: Non-Toxic

## CCOc1ccc(CNC(=O)CSc2c3c(nc4cc(Cl)ccc24)CCCC3)cc1
ScN2a [1]
  Activity: 102%
ScN2a [2]
  Activity: 110%
N2a [3]
  Activity: Non-Toxic
N2a [4]
  Activity: Non-Toxic
N2a [5]
  Activity: Non-Toxic

## COC(=O)c1ccc(COc2ccc(/C=N/Nc3ccnc4cc(Cl)ccc34)cc2OC)cc1
ScN2a [1]
  Activity: 82.3%
ScN2a [2]
  Activity: 95.6%
N2a [3]
  Activity: Non-Toxic
N2a [4]
  Activity: Non-Toxic
N2a [5]
  Activity: Non-Toxic

## Cn1c(CSc2ccnc3cc(Cl)ccc23)nnc1SCC(=O)N1CCN(c2ccccc2)CC1
ScN2a [1]
  Activity: 88%
ScN2a [2]
  Activity: 85.8%
N2a [3]
  Activity: Non-Toxic
N2a [4]
  Activity: Non-Toxic
N2a [5]
  Activity: Non-Toxic

## CCc1ccc(CNC(=O)CSc2c3c(nc4cc(Cl)ccc24)CCCC3)cc1
ScN2a [1]
  Activity: 77.1%
ScN2a [2]
  Activity: 83.5%
N2a [3]
  Activity: Non-Toxic
N2a [4]
  Activity: Non-Toxic
N2a [5]
  Activity: Non-Toxic

## C/C(=N\Nc1ccnc2cc(Cl)ccc12)c1ccc2c(c1)N(CCN(C)C)c1ccccc1S2
ScN2a [1]
  Activity: 8.6%
ScN2a [2]
  Activity: 60.2%
